For series [1], the target named is T1, Cathepsin K (Homo sapiens, UniProt P43235).
T1 sequence (P43235 whole entry): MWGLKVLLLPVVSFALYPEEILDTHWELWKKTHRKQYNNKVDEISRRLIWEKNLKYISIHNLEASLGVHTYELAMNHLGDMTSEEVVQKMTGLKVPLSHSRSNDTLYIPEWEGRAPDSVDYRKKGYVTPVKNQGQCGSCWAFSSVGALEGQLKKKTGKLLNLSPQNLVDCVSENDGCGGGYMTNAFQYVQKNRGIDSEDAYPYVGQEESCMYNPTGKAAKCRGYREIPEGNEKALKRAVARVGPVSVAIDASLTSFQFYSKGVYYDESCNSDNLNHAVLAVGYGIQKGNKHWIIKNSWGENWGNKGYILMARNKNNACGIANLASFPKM
In words: Inhibitory activity against human Cathepsin K.

Series [2] concerns the target T2, Cathepsin K (Oryctolagus cuniculus, UniProt P43236).
T2 sequence (P43236 whole entry): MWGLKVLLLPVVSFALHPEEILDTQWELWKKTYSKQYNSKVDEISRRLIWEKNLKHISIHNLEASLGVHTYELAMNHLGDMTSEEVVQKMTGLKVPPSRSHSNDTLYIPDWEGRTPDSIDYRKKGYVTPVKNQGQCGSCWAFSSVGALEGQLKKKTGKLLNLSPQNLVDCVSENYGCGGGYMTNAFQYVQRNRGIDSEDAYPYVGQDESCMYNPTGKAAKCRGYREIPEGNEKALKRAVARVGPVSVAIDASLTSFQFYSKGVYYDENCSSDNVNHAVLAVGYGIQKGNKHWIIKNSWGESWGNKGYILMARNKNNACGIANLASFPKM
Kind of series: Inhibitory activity against rabbit Cathepsin K.

The target of series [3] is Cathepsin K (Homo sapiens, UniProt P43235). Kind of series: Inhibitory activity against humanized rabbit Cathepsin K.
Series [4] addresses Cathepsin (L and K) (Homo sapiens) (UniProt P43235+P07711). Kind of series: Selectivity for Cathepsin L over Cathepsin K. It counts as protein assay.
Series [5] deals with Cathepsin (B and K) (Homo sapiens) (UniProt P43235+P07858). Kind of series: Selectivity for Cathepsin B over Cathepsin K. In kind it is protein assay.
The target in series [6] is Cathepsin (S and K) (Homo sapiens) (UniProt P25774+P43235). In words: Selectivity for Cathepsin S over Cathepsin K. In kind it is protein assay.
Series [7] can be described thus: Half life in rat at 1 mL/kg, iv. The settings on record: Sprague-Dawley, in vivo.
Series [8] in a line: Plasma clearance in rat at 1 mL/kg, iv. Particulars: Sprague-Dawley.
Series [9] is described as follows: Half life in rat at 10 mL/kg, po. In kind it is ADME, organism-based. Particulars: Sprague-Dawley, in vivo. Summed up:
(§1)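 Single compounds given orally as suspensions in 1% methocel to animals fasted overnight, dosed in the morning. Oral dosing volumes were 10 mL/kg for rats, 5 mL/kg for dogs and 1 mL/kg for monkeys. Intravenous comparison dosing went via the jugular vein in PEG-200/H₂O (3:2) at 1 mL/kg. Plasma was sampled at regular intervals, precipitated with 1.5 volumes of acetonitrile, centrifuged and analysed by LC-MS.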

Series [10] in a line: Plasma clearance in rat at 10 mL/kg, po. It counts as ADME, organism-based. The settings on record: Sprague-Dawley. Summed up:
as §1

Series [11] in a line: Oral bioavailability in rats at 10 mL/kg, po. Particulars: Sprague-Dawley, rat, in vivo. It counts as ADME, organism-based. Summed up:
as §1

The structures appear in SMILES notation.

Turning to `N#CCNC(=O)C1=CCCCC1`, the IC50 (in general, the point on the concentration scale where inhibition reaches its midpoint) in series [1] is 3.4 µM.

Consider `CSc1ccc(-c2ccccc2[C@H]2CCC(F)(F)C[C@@H]2C(=O)NCC#N)cc1`, for which the half-inhibitory concentration (IC50) worked out at 0.0092 µM in series [2] and 0.0071 µM in [3].

The compound `N#CCNC(=O)[C@@H]1CCCC[C@H]1CSc1cccc(O)c1` displayed an IC50 in [3] of 0.33 µM.

`N#CCNC(=O)C1(NC(=O)c2ccccc2)CCCCC1` yielded a half-inhibitory concentration (IC50) in series [1] of 0.078 µM.

With `N#CCNC(=O)[C@@H]1CCCC[C@H]1CSc1ccc(F)cc1` (mixture of isomers), in [3], the IC50 came out at 0.03 µM. Besides, the Selectivity ratio in [4] was 120; in series [5], 145; in series [6], 35.

As to `CSc1ccc(S(=O)(=O)C[C@@H]2CCCC[C@H]2C(=O)NCC#N)cc1` (mixture of isomers), in series [3], the half-inhibitory concentration (IC50) amounted to 0.005 µM. Moreover, the Selectivity ratio in [4] was 740; in series [5], 2000; in [6], 1800. Further, the half-life (commonly how long it takes for the measured level to halve) in series [7] came to 0.0833 h. For the same compound, the clearance – broadly, a measure of how efficiently the substance is removed, as volume per time – in series [8] is 38 mL/min/kg.

As to `N#CCNC(=O)[C@@H]1CCCC[C@H]1CSc1ccc(Cl)cc1Cl` (mixture of isomers), half-maximal inhibition in [3] (IC50) required 0.11 µM.

Turning to `N#CCNC(=O)[C@@H]1CCCC[C@H]1CSc1cccc(Cl)c1` (mixture of isomers), in series [3], the IC50 is 0.2 µM.

In series [3], `N#CCNC(=O)[C@@H]1CCCC[C@H]1CSc1ccc(N)cc1` (mixture of isomers) displayed a half-inhibitory concentration (IC50) of 0.1 µM. Also, the Selectivity ratio in series [4] was 350; in series [5], above 990; in series [6], 120.

With `N#CCNC(=O)[C@@H]1CCCC[C@H]1CSc1cccc(Br)c1` (mixture of isomers), the 50% inhibitory concentration (IC50) in series [3] is 0.15 µM.

`N#CCNC(=O)[C@@H]1CCCC[C@H]1CS(=O)(=O)c1ccc(OC(F)(F)F)cc1` (racemic) returned a half-life in series [7] of 0.333 h. The clearance in series [8] worked out at 42 mL/min/kg.

As to `N#CCNC(=O)[C@@H]1CCCC[C@H]1CSc1ccccc1` (racemic), the figures for the IC50 in series [3] and in series [1] were 0.172 µM and 0.14 µM, respectively. Also, the Selectivity ratio in series [4] came to 150; in series [5], 31; in [6], 28.

As for `N#CCNC(=O)[C@@H]1CCCC[C@H]1SCc1ccccc1` (racemic), in [1], the concentration for half-maximal inhibition (IC50) is 0.052 µM.

With `COc1cccc(SC[C@@H]2CCCC[C@H]2C(=O)NCC#N)c1` (racemic), in series [3], inhibition was half-maximal at 0.37 µM (IC50).

`N#CCNC(=O)[C@@H]1CCCC[C@H]1CSc1cccc(N)c1` (racemic) showed an IC50 in series [3] of 0.7 µM.

In series [7], `N#CCNC(=O)[C@@H]1CCCC[C@H]1c1ccccc1-c1ccc(F)cc1` (racemic) had a half-life of 0.75 h. This compound displayed a clearance in series [8] of 50 mL/min/kg.

As to `COc1ccc(SC[C@@H]2CCCC[C@H]2C(=O)NCC#N)cc1` (racemic), half-maximal inhibition in series [3] (IC50) was put at 0.028 µM. Also, the Selectivity ratio was 810 in series [4], above 3500 in series [5] and 960 in series [6].

For `CSc1ccc(-c2ccccc2C2CCC(F)(F)CC2C(=O)NCC#N)cc1` (racemic), the figures for the half-inhibitory concentration (IC50) in series [2] and in [3] were 0.0005 µM and 0.00046 µM, respectively. The values for the Selectivity ratio in series [4], in series [5] and in [6] were 880, above 120000 and 1100, respectively. This compound showed a half-life in series [9] of 3.5 h. Moreover, the CL/F (commonly the apparent clearance, not corrected for the fraction that reaches the circulation) in series [10] stood at 15 mL/min/kg. Moreover, the bioavailability (usually the share of a dose that reaches the circulation, judged against a reference dose that is usually intravenous) in series [11] is 53%.

In series [3], `N#CCNC(=O)[C@@H]1CCCC[C@H]1CSc1ccc(Br)cc1` (racemic) returned a concentration for half-maximal inhibition (IC50) of 0.033 µM. Further, the Selectivity ratio in series [4] is 71; in series [5] it was above 3100; in [6], above 3100.

In series [3], `CSc1ccc(SC[C@@H]2CCCC[C@H]2C(=O)NCC#N)cc1` (racemic) yielded a half-inhibitory concentration (IC50) of 0.0042 µM. Moreover, the figures for the Selectivity ratio in [4], in series [5] and in series [6] were 2200, above 24000 and 3200, respectively.

In the case of `N#CCNC(=O)[C@@H]1CCCC[C@H]1CSc1cc(Cl)c(Cl)cc1Cl` (racemic), in [3], the IC50 was 0.46 µM.

Compound `N#CCNC(=O)[C@@H]1CCCC[C@H]1CSc1nc2ccccc2s1` (racemic) came in with an IC50 in series [3] of 0.2 µM.

Turning to `N#CCNC(=O)[C@@H]1CCCC[C@H]1CSc1nc2ccccc2o1` (racemic), the half-inhibitory concentration (IC50) in series [3] came out at 0.48 µM.

Take `Cc1ccc(SC[C@@H]2CCCC[C@H]2C(=O)NCC#N)cc1` (racemic): in series [3], half-maximal inhibition (IC50) required 0.1 µM. For the same compound, the Selectivity ratio in series [4] was 110; in [5] it was 380; in series [6], 180.

Compound `N#CCNC(=O)[C@@H]1CCCC[C@H]1CSc1ccc(O)cc1` (racemic) gave an IC50 in series [3] of 0.021 µM. In addition, the figures for the Selectivity ratio in series [4], in series [5] and in [6] were 1700, 880 and 110, respectively.

For `N#CCNC(=O)[C@@H]1CCCC[C@H]1CSc1ncccn1` (racemic), the half-maximal inhibitory concentration (IC50) in [3] was determined as 0.99 µM.

For the compound `N#CCNC(=O)C1CC(F)(F)CCC1c1ccccc1-c1ccc(F)cc1` (racemic), the results for the 50% inhibitory concentration (IC50) in series [2] and in series [3] were 0.0092 µM and 0.036 µM, respectively. The half-life in [9] was 4.5 h. Also, in [10], the apparent clearance CL/F is 37 mL/min/kg. Besides, the bioavailability in series [11] is 26%.

As to `N#CCNC(=O)[C@@H]1CCCC[C@H]1CSc1ccc(Cl)cc1` (racemic), the IC50 in series [3] was found to be 0.03 µM. For the same compound, the figures for the Selectivity ratio in series [4], in series [5] and in series [6] were 120, above 3400 and 330, respectively.

`N#CCNC(=O)[C@@H]1CCCC[C@@H]1SCc1ccccc1` (racemic): in series [1], the 50% inhibitory concentration (IC50) was determined as 0.28 µM.

In series [3], `N#CCNC(=O)[C@@H]1CCCC[C@H]1CSc1cc(Cl)cc(Cl)c1` (racemic) came in with a half-maximal inhibitory concentration (IC50) of 0.28 µM.

In series [3], `N#CCNC(=O)[C@@H]1CCCC[C@H]1CSc1cc(Cl)ccc1Cl` (racemic) came in with a concentration for half-maximal inhibition (IC50) of 0.15 µM.

Take `N#CCNC(=O)[C@@H]1CCCC[C@H]1CSc1nccs1` (racemic): the IC50 in [3] amounted to 0.49 µM.

For `CSc1ccc(-c2ccccc2C2CCC(Cl)(Cl)CC2C(=O)NCC#N)cc1` (racemic), the IC50 was 0.00059 µM in series [2] and 0.00058 µM in series [3]. Moreover, the Selectivity ratio in series [4] is 450; in [5] it was above 17000; in series [6] it was 52. For the same compound, in series [9], the half-life was 3.1 h. In series [10], this compound displayed an apparent clearance CL/F of 51 mL/min/kg. Besides, the bioavailability in [11] turned out to be 75%.

As for `N#CCNC(=O)[C@@H]1CCCC[C@H]1CSc1cccc(F)c1` (racemic), half-maximal inhibition in series [3] (IC50) was put at 0.35 µM.

Regarding `CSc1ccc(-c2ccccc2C2CCC(F)CC2C(=O)NCC#N)cc1` (racemic; form 1), the Selectivity ratio in series [4] is 1600; in [5] it was above 2400; in series [6], 1500.

For the compound `CSc1ccc(-c2ccccc2C2CCC(F)CC2C(=O)NCC#N)cc1` (racemic; form 2) [listing 1 of 2 here], the IC50 in series [2] is 0.012 µM; in series [3], 0.0037 µM.

As for `CSc1ccc(-c2ccccc2C2CCC(F)CC2C(=O)NCC#N)cc1` (racemic; form 2) [listing 2 of 2 here], the figures for the Selectivity ratio in series [4], in series [5] and in series [6] were 2000, above 2700 and 180, respectively.

In series [3], `N#CCNC(=O)[C@@H]1CCCC[C@H]1CSc1ncc[nH]1` (relative stereo) returned an IC50 of 0.41 µM.

Regarding `N#CCNC(=O)[C@@H]1CCCC[C@H]1CSc1ccc(I)cc1` (relative stereo), half-maximal inhibition in series [3] (IC50) required 0.017 µM. Besides, the values for the Selectivity ratio in [4], in series [5] and in series [6] were 52, above 5800 and above 5800, respectively.

Take `N#CCNC(=O)[C@@H]1CCCC[C@H]1CSc1nnc(-c2ccncc2)o1` (relative stereo): the IC50 in series [3] was found to be 0.95 µM.

These data come from ChEMBL document CHEMBL1149395, “Beta-substituted cyclohexanecarboxamide: a nonpeptidic framework for the design of potent inhibitors of cathepsin K” (J Med Chem, 2006).
